Target: T1, UniProt L7MU75
T1 sequence (whole entry): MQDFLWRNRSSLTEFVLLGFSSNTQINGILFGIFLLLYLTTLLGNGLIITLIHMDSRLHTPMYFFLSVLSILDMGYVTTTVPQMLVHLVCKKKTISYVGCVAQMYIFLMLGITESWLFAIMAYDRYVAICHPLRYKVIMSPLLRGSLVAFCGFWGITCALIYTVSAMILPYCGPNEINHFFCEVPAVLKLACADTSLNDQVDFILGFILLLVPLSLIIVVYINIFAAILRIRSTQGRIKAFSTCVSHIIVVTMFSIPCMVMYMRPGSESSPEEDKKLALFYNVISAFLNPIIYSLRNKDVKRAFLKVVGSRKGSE
Details: stereoisomer not certain
Outline: (§1)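 Each entry records the cell line, G-protein, co-transfected protein and tags used. Methods varied with the source, often transient luciferase assays in mammalian cell lines. A receptor–molecule pair is called responsive (active) if the original authors judged its signal statistically different from baseline and non-responsive (inactive) otherwise.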

Row | Compound | odorant receptor agonist call
1 | CCCCCCCCC(=O)O | inactive
2 | CC(C)=CCCC(C)CC=O (configuration not stated) | inactive
3 | CCCCOC(=O)CCC | inactive
4 | CCc1ncc(C)nc1CC | inactive
5 | CCCCCCCCS | inactive
6 | O=c1ccc2ccccc2o1 | active
7 | CCCC(=O)OC | inactive
8 | CCCCCCC(C)=O | inactive
9 | CCc1nccnc1CC | inactive
10 | CC(C)CN | inactive
11 | COc1nccnc1C(C)C | inactive
12 | CC(C)C12CCC(C)(CC1)O2 | inactive
13 | CC(C)=CCCC(C)CCO (configuration not stated) | inactive
14 | C=CCOC(=O)CCCCCC | inactive
15 | COc1cnccn1 | inactive
16 | CCC(=O)OC(C)(C)C | inactive
17 | CC(O)c1ccccc1 (configuration not stated) | inactive

Row | Compound | odorant receptor agonist call
18 | CC(C)=CC1CC(C)CCO1 (configuration not stated) | inactive
19 | CCC(C)c1nccnc1OC (configuration not stated) | inactive
20 | CCOc1ccccc1 | inactive
21 | CCCC(=O)OCC | inactive
22 | CCCCOC=O | inactive
23 | O=C(Cl)CCCCCCCC(=O)Cl | inactive
24 | CC1=CCC2CC1C2(C)C (configuration not stated) | inactive
25 | CCCOC(=O)CCC | inactive
26 | CCCCOC | inactive
27 | CCC=O | inactive
28 | C=CCCCCCC | inactive
29 | Cc1nccnc1C | inactive
30 | CCCCCC(C)(C)O | inactive
31 | CCCCCCCCCC(=O)[O-].[H+] | inactive
32 | OCc1ccccc1 | inactive
33 | CCC(=O)OC | inactive
34 | CC12CCC(CC1=O)C2(C)C (configuration not stated) | inactive

Target: T2, UniProt L7N0P5
T2 sequence (whole entry): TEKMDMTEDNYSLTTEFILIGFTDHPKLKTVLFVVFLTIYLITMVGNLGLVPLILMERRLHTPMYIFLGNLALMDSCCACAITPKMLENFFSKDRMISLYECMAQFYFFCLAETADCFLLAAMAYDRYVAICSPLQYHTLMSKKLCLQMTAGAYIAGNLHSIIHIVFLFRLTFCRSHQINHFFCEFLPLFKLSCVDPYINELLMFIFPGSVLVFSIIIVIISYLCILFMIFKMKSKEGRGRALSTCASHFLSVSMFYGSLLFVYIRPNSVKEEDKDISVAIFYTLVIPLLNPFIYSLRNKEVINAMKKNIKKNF
Details: stereoisomer not certain
Outline: as §1

Row | Compound | odorant receptor agonist call
35 | CCc1ncc(C)nc1CC | active
36 | CCc1nccnc1CC | active
37 | COc1nccnc1C(C)C | active
38 | COc1cnccn1 | active
39 | CCC(C)c1nccnc1OC (configuration not stated) | active
40 | Cc1nccnc1C | active

Target: T3, UniProt L7N210
T3 sequence (whole entry): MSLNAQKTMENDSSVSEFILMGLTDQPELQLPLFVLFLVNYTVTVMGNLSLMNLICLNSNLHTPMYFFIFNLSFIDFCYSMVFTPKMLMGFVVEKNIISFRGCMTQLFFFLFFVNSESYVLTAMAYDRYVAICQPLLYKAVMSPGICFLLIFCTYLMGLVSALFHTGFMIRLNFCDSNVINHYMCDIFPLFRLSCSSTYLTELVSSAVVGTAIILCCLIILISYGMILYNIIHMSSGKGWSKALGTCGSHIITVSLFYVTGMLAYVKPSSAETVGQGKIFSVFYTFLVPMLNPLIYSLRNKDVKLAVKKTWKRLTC
Details: stereoisomer not certain
Outline: as §1

Row | Compound | odorant receptor agonist call
41 | CCCCCCCCC(=O)O | inactive
42 | CCc1ncc(C)nc1CC | inactive
43 | CCCCCCCCS | inactive
44 | O=c1ccc2ccccc2o1 | active
45 | CCCCCCC(C)=O | inactive
46 | CCc1nccnc1CC | inactive
47 | COc1nccnc1C(C)C | inactive
48 | CC(C)=CCCC(C)CCO (configuration not stated) | inactive
49 | C=CCOC(=O)CCCCCC | inactive
50 | COc1cnccn1 | inactive
51 | CCC(C)c1nccnc1OC (configuration not stated) | inactive
52 | CCCCOC=O | inactive
53 | CCCCCCCCCC(=O)[O-].[H+] | inactive
54 | CC12CCC(CC1=O)C2(C)C (configuration not stated) | inactive

Target: T4, UniProt Q3KPB0
T4 sequence (whole entry): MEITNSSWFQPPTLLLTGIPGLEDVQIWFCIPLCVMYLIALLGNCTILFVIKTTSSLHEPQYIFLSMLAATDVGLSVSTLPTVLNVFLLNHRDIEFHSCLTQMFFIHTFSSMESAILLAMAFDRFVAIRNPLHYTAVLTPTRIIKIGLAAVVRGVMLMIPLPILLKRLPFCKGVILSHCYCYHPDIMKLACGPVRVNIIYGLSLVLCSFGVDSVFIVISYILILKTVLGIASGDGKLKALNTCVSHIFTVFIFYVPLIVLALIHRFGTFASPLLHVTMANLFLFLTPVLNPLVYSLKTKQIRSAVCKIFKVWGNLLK
Details: stereoisomer not certain
Outline: as §1

Row | Compound | odorant receptor agonist call
55 | CCCCCCCCC(=O)O | inactive
56 | CCc1ncc(C)nc1CC | inactive
57 | CCCCCCCCS | inactive
58 | CCCCCCC(C)=O | inactive
59 | CCc1nccnc1CC | inactive
60 | COc1nccnc1C(C)C | inactive
61 | CC(C)=CCCC(C)CCO (configuration not stated) | inactive
62 | C=CCOC(=O)CCCCCC | inactive
63 | COc1cnccn1 | inactive
64 | CCC(C)c1nccnc1OC (configuration not stated) | inactive
65 | CCCCOC=O | inactive
66 | CCCCCCCCCC(=O)[O-].[H+] | inactive
67 | CC12CCC(CC1=O)C2(C)C (configuration not stated) | inactive
